ChEMBL document CHEMBL1121438, “Synthesis and antitumor activity of analogues of the antitumor antibiotic chartreusin” (J Med Chem, 1980)

Tests used:
L1210 [1] = experiment: Evaluated for growth inhibition against cultured L1210 cells after 48 hour drug exposure in trial 1 at a dose of 1.44*10e-8; assay type: functional, Mus musculus
L1210 [2] = experiment: Evaluated for growth inhibition against cultured L1210 cells after 48 hour drug exposure in trial 2 at a dose of 1.44*10e-8; assay type: functional, Mus musculus
L1210 [3] = experiment: Evaluated for growth inhibition against cultured L1210 cells after 48 hour drug exposure in trial 2 at a dose of 1.44*10e-9; assay type: functional, Mus musculus
[4] = Partition coefficient (logP); assay type: physicochemical; details: octanol/water
L1210 [5] = experiment: Evaluated for growth inhibition against cultured L1210 cells after 48 hour drug exposure in trial 1 at a dose of 1.44*10e-9; assay type: functional, Mus musculus
L1210 [6] = experiment: Evaluated for growth inhibition against cultured L1210 cells after 48 hour drug exposure in trial 1 at a dose of 1.45*10e-8; assay type: functional, Mus musculus
L1210 [7] = experiment: Evaluated for growth inhibition against cultured L1210 cells after 48 hour drug exposure in trial 1 at a dose of 1.45*10e-9; assay type: functional, Mus musculus
L1210 [8] = experiment: Evaluated for growth inhibition against cultured L1210 cells after 48 hour drug exposure in trial 2 at a dose of 1.45*10e-8; assay type: functional, Mus musculus
L1210 [9] = experiment: Evaluated for growth inhibition against cultured L1210 cells after 48 hour drug exposure in trial 2 at a dose of 1.45*10e-9; assay type: functional, Mus musculus
Mus musculus [10] = experiment: Evaluated % increase in life span in vivo against P388 Murine leukemia cells in trial 2 at a dose of 200 mg/kg; assay type: functional
Summary of the method: (§1)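 Male CDF1 mice (17-22 g) inoculated ip with 10^6 P388 cells on day 0. Six animals per dose level. Activity is the median increase in life span over untreated controls (% ILS); body weight change of test vs control measured on days 1 and 5.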

Mus musculus [11] = experiment: Evaluated % increase in life span in vivo against P388 Murine leukemia cells in trial 2 at a dose of 25 mg/kg; assay type: functional; summary of the method: as §1
Mus musculus [12] = experiment: Evaluated % increase in life span in vivo against P388 Murine leukemia cells in trial 2 at a dose of 50 mg/kg; assay type: functional; summary of the method: as §1
Mus musculus [13] = experiment: Evaluated % increase in life span in vivo against P388 Murine leukemia cells in trial 1 at a dose of 100 mg/kg; assay type: functional; summary of the method: as §1
Mus musculus [14] = experiment: Evaluated % increase in life span in vivo against P388 Murine leukemia cells in trial 1 at a dose of 12.5 mg/kg; assay type: functional; summary of the method: as §1
Mus musculus [15] = experiment: Evaluated % increase in life span in vivo against P388 Murine leukemia cells in trial 1 at a dose of 200 mg/kg; assay type: functional; summary of the method: as §1
Mus musculus [16] = experiment: Evaluated % increase in life span in vivo against P388 Murine leukemia cells in trial 1 at a dose of 25 mg/kg; assay type: functional; summary of the method: as §1
Mus musculus [17] = experiment: Evaluated % increase in life span in vivo against P388 Murine leukemia cells in trial 1 at a dose of 50 mg/kg; assay type: functional; summary of the method: as §1
Mus musculus [18] = experiment: Evaluated % increase in life span in vivo against P388 Murine leukemia cells in trial 2 at a dose of 100 mg/kg; assay type: functional; summary of the method: as §1
Mus musculus [19] = experiment: Evaluated % increase in life span in vivo against P388 Murine leukemia cells in trial 2 at a dose of 12.5 mg/kg; assay type: functional; summary of the method: as §1
[20] = Partition coefficient (logP) (HPLC); assay type: physicochemical; details: octanol/water
Summary of the method: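 Relative log P by the reversed-phase LC method of McCall: octadecylsilyl column eluted with acetonitrile–water (1:1). The system was calibrated with a reference compound of known octanol/water log P, and log P values were derived from elution times.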

[21] = Partition coefficient determined using pi values; assay type: physicochemical; details: octanol/water
Summary of the method: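 Calculated log P: the aglycon value was summed with the π value of the glycosyl substituent, using literature −2.84 for O-β-glucosyl and −3.24 for maltosyl.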

L1210 [22] = experiment: Evaluated for growth inhibition against cultured L1210 cells after 48 hour drug exposure in trial 1 at a dose of 1.65*10e-8; assay type: functional, Mus musculus
L1210 [23] = experiment: Evaluated for growth inhibition against cultured L1210 cells after 48 hour drug exposure in trial 1 at a dose of 1.65*10e-9; assay type: functional, Mus musculus
L1210 [24] = experiment: Evaluated for growth inhibition against cultured L1210 cells after 48 hour drug exposure in trial 2 at a dose of 1.65*10e-8; assay type: functional, Mus musculus
L1210 [25] = experiment: Evaluated for growth inhibition against cultured L1210 cells after 48 hour drug exposure in trial 2 at a dose of 1.65*10e-9; assay type: functional, Mus musculus

Q: What does the source list for Cc1ccc2oc(=O)c3c(O)c4cccc(O[C@H]5O[C@H](C)[C@H](O)[C@H](O)[C@H]5O)c4c4oc(=O)c1c2c34?
A: Inhibition (L1210 [1]): 100%; Inhibition (L1210 [2]): 100%; Inhibition (L1210 [3]): 65%; logP [4]: 2.07; Inhibition (L1210 [5]): 71%

Q: With CO[C@H]1[C@@H](O)[C@@H](C)O[C@H](O[C@H]2[C@@H](Oc3cccc4c(O)c5c(=O)oc6ccc(C)c7c(=O)oc(c34)c5c67)O[C@H](C)[C@H](O)[C@@H]2O)[C@@H]1O as the molecule, how does the Inhibition (L1210 [6]) read?
A: Its Inhibition is 100%.

Q: And the Inhibition (L1210 [7])?
A: The Inhibition was 21%.

Q: What about the Inhibition (L1210 [8]) of the same molecule?
A: The Inhibition was 100%.

Q: And the Inhibition (L1210 [9])?
A: Its Inhibition is 32%.

Q: And the ILS at 200 mg/kg (Mus musculus [10])?
A: The ILS at 200 mg/kg was 58%.

Q: And the ILS at 25 mg/kg (Mus musculus [11])?
A: The ILS at 25 mg/kg was 56%.

Q: And the ILS at 50 mg/kg (Mus musculus [12])?
A: Its ILS at 50 mg/kg is 54%.

Q: What about the ILS at 100 mg/kg (Mus musculus [13]) of the same molecule?
A: The ILS at 100 mg/kg was 93%.

Q: And the ILS at 12.5 mg/kg (Mus musculus [14])?
A: Its ILS at 12.5 mg/kg is 46%.

Q: What about the ILS at 200 mg/kg (Mus musculus [15]) of the same molecule?
A: The ILS at 200 mg/kg was 43%.

Q: And the ILS at 25 mg/kg (Mus musculus [16])?
A: The ILS at 25 mg/kg was 47%.

Q: What about the ILS at 50 mg/kg (Mus musculus [17]) of the same molecule?
A: Its ILS at 50 mg/kg is 60%.

Q: And the ILS at 100 mg/kg (Mus musculus [18])?
A: The ILS at 100 mg/kg was 45%.

Q: What about the ILS at 12.5 mg/kg (Mus musculus [19]) of the same molecule?
A: The ILS at 12.5 mg/kg was 17%.

Q: And the logP [4]?
A: The logP was 1.8.

Q: With Cc1ccc2oc(=O)c3c(O)c4cccc(O[C@H]5O[C@H](CO)[C@@H](O)[C@H](O)[C@H]5O)c4c4oc(=O)c1c2c34 as the molecule, how does the logP [20] read?
A: The logP was 1.82.

Q: And the logP [21]?
A: The logP was 1.35.

Q: And the Inhibition (L1210 [6])?
A: The Inhibition was 100%.

Q: What about the Inhibition (L1210 [7]) of the same molecule?
A: The Inhibition was 59%.

Q: And the Inhibition (L1210 [8])?
A: Its Inhibition is 97%.

Q: What about the Inhibition (L1210 [9]) of the same molecule?
A: Its Inhibition is 47%.

Q: What does the source list for Cc1ccc2oc(=O)c3c(O)c4cccc(O)c4c4oc(=O)c1c2c34?
A: Inhibition (L1210 [22]): 57%; Inhibition (L1210 [23]): 0%; Inhibition (L1210 [24]): 58%; Inhibition (L1210 [25]): 7%; logP [4]: 4.19
